Measurements taken from ChEMBL document CHEMBL4706536, “Novel HIV-1 capsid-targeting small molecules of the PF74 binding site” (Eur J Med Chem, 2020).

Key:
[1] = system: Human immunodeficiency virus 1; test: Antiviral activity against HIV 1 NL4-3 infected in human TZM cells expressing GFP assessed as inhibition LTR-activated GFP expression at 20 uM preincubated for 24 hrs followed by viral infection and measured after 48 hrs relative to control; type: functional; details: Human immunodeficiency virus 1, NL4-3, TZM, time 72 hrs
In short: (§1)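 TZM-GFP cells were seeded at 1×10^4 per well. After 24 h, medium was replaced with compound at a single concentration. After a further 24 h, cells were infected with HIV-1 NL4-3 (MOI = 1) and incubated 48 h. GFP-positive cells were counted by imaging and expressed as % inhibition of LTR-driven GFP versus compound-free DMSO control. Run in duplicate, at least two independent experiments.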

[2] = system: Human immunodeficiency virus 1; test: Antiviral activity against HIV 1 NL4-3 infected in human TZM cells expressing GFP assessed as inhibition LTR-activated GFP expression at 2 uM preincubated for 24 hrs followed by viral infection and measured after 48 hrs relative to control; type: functional; details: Human immunodeficiency virus 1, NL4-3, TZM, time 72 hrs; in short: as §1
[3] = Cytotoxicity against human TZM cells expressing GFP assessed as reduction in cell viability after 72 hrs by XTT assay; type: cell-based
In short: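 TZM-GFP cells were seeded at 1×10^4 per well and exposed continuously to increasing compound concentrations for 72 h. Viable cells were measured by XTT. CC50 came from a log(inhibitor) vs normalized response, variable-slope fit, averaged across independent experiments. Duplicate wells, ≥2 experiments, mean ± SD.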

[4] = Half life in mouse liver microsomes at 1 uM in presence of NADPH preincubated for 15 mins followed by NADPH addition and measured up to 60 mins by LC-MS/MS analysis; type: ADME, Microsome; details: time 15-75 min
In short: (§2)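 Compound at 1 µM final was preincubated 15 min at 37 °C with human or mouse liver microsomes (0.5 mg/mL protein) and 1 mM MgCl2 in 0.1 M potassium phosphate, pH 7.4. The reaction was started with 1 mM NADPH at 37 °C and sampled at 0, 5, 15, 30 and 60 min. Samples were quenched in acetonitrile/0.1% formic acid with internal standard; t1/2 was determined by LC-MS/MS. A no-NADPH control ran in parallel. Done in duplicate.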

[5] = Half life in human liver microsomes at 1 uM in presence of NADPH preincubated for 15 mins followed by NADPH addition and measured up to 60 mins by LC-MS/MS analysis; type: ADME, Microsome; details: time 15-75 min; in short: as §2
[6] = system: Human immunodeficiency virus 1; test: Antiviral activity against HIV 1 NL4-3 infected in human TZM cells expressing GFP assessed as reduction in LTR-activated GFP expression preincubated for 24 hrs followed by viral infection and measured after 48 hrs; type: functional, organism-based; details: Human immunodeficiency virus 1, NL4-3, TZM
In short: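 TZM-GFP cells were seeded at 1×10^4 per well. After 24 h they were given increasing compound concentrations for 24 h, then infected with HIV-1 NL4-3 (MOI = 1) for 48 h. GFP-positive cells were counted versus DMSO control. EC50 came from a log(inhibitor) vs normalized response, variable-slope fit, calculated per independent experiment and averaged. Duplicate wells, ≥2 experiments, mean ± SD.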

half-life at 1 µM [4] [min]	half-life at 1 µM [5] [min]	EC50 [6] [µM]	Structure (SMILES)	inhibition at 20 µM [1] [%]	inhibition at 2 µM [2] [%]	CC50 at 72 h [3] [µM]
0.6	1.8	0.31	COc1ccc2[nH]cc(CC(=O)N[C@@H](Cc3ccccc3)C(=O)N(C)c3ccc(Cl)cc3)c2c1			> 50
		0.46	CN(C(=O)[C@H](Cc1ccccc1)NC(=O)Cc1c[nH]c2ccc(O)cc12)c1ccc(F)cc1			> 50
		0.32	CN(C(=O)[C@H](Cc1ccccc1)NC(=O)Cc1c[nH]c2ccc(O)cc12)c1cccc(F)c1			47
		0.99	COc1ccc2[nH]cc(CC(=O)N[C@@H](Cc3ccccc3)C(=O)N(C)c3cccc(F)c3)c2c1			> 50
		0.31	CN(C(=O)[C@H](Cc1ccccc1)NC(=O)Cc1c[nH]c2ccc(O)cc12)c1cccc(Cl)c1			> 100
		0.48	CN(C(=O)[C@H](Cc1ccccc1)NC(=O)Cc1c[nH]c2ccc(O)cc12)c1cccc(C(F)(F)F)c1			65
		0.38	CN(C(=O)[C@H](Cc1ccccc1)NC(=O)Cc1c[nH]c2ccc(O)cc12)c1cccc(Br)c1			> 100

More lines, now with the values behind:

Structure (SMILES)	half-life at 1 µM [4] [min]	half-life at 1 µM [5] [min]	EC50 [6] [µM]	inhibition at 20 µM [1] [%]	inhibition at 2 µM [2] [%]	CC50 at 72 h [3] [µM]
CCN(C(=O)[C@H](Cc1ccccc1)NC(=O)Cn1cnc2c1c(=O)n(C)c(=O)n2C)c1ccccc1				94	0	> 50
CN(C(=O)[C@H](Cc1ccccc1)NC(=O)Cn1cnc2c1c(=O)n(C)c(=O)n2C)c1cccc(Cl)c1				71	0	> 50
COc1ccc2[nH]cc(CC(=O)N[C@@H](Cc3ccccc3)C(=O)N(C)c3ccc(C)cc3)c2c1			0.28			> 50
CN(C(=O)[C@H](Cc1ccccc1)NC(=O)Cn1cnc2c1c(=O)n(C)c(=O)n2C)c1ccccc1	1.2	4.7		94	10	> 50
CN(C(=O)[C@H](Cc1ccccc1)NC(=O)Cn1cnc2c1c(=O)n(C)c(=O)n2C)c1cccc(F)c1				67	1	> 50
CN(C(=O)[C@H](Cc1ccccc1)NC(=O)Cn1cnc2c1c(=O)n(C)c(=O)n2C)c1ccc(Cl)cc1				96	6	> 50
COc1ccc2[nH]cc(CC(=O)N[C@@H](Cc3ccccc3)C(=O)N(C)c3ccccc3)c2c1	0.5	1.2	0.56			48
COc1ccc2[nH]cc(CC(=O)N[C@@H](Cc3ccccc3)C(=O)N(C)c3ccc(F)cc3)c2c1			0.57			> 50
Cc1ccc(N(C)C(=O)[C@H](Cc2ccccc2)NC(=O)Cn2cnc3c2c(=O)n(C)c(=O)n3C)cc1				98	18	> 50
CN(C(=O)[C@H](Cc1ccccc1)NC(=O)Cn1cnc2c1c(=O)n(C)c(=O)n2C)c1ccc(F)cc1				85	14	> 50
